Reference: ChEMBL document CHEMBL4715736, “Identification of anticancer agents based on the thieno[2,3-b]pyridine and 1H-pyrazole molecular scaffolds” (2016)

Legend:
Type in all cases: functional
OVCAR-5 [1] = assay: Growth inhibition of human OVCAR-5 cells incubated for 48 hrs by sulforhodamine B assay
Procedure, shortened: (§1)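 NCI DTP 60-line human tumour panel. Dose-response curves were run only for ligands active in the initial 10 µM screen. GI50 (concentration giving 50% of maximal inhibition of proliferation) and TGI (concentration giving total growth inhibition) were derived from these curves.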

BT-549 [2] = assay: Growth inhibition of human BT-549 cells assessed as cell growth at 100 uM incubated for 48 hrs by sulforhodamine B assay relative to control; details: read-out: Activity
RXF 393 = assay: Growth inhibition of human RXF 393 cells assessed as cell growth at 1 uM incubated for 48 hrs by sulforhodamine B assay relative to control; details: read-out: Activity
MDA-MB-435 [3] = assay: Growth inhibition of human MDA-MB-435 cells assessed as cell growth at 0.01 uM incubated for 48 hrs by sulforhodamine B assay relative to control; details: read-out: Activity
TK-10 [4] = assay: Growth inhibition of human TK-10 cells incubated for 48 hrs by sulforhodamine B assay; details: for CC50: read-out: LC50 (the source's name); procedure, shortened: as §1
TK-10 [5] = assay: Growth inhibition of human TK-10 cells assessed as cell growth at 100 uM incubated for 48 hrs by sulforhodamine B assay relative to control; details: read-out: Activity
MCF7 = assay: Growth inhibition of human MCF7 cells assessed as cell growth at 100 uM incubated for 48 hrs by sulforhodamine B assay relative to control; details: read-out: Activity
A498 = assay: Growth inhibition of human A498 cells assessed as cell growth at 100 uM incubated for 48 hrs by sulforhodamine B assay relative to control; details: read-out: Activity
Procedure, shortened: (§2)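 NCI Developmental Therapeutics Program NCI60 panel. Compounds that were active in the 10 µM one-dose screen went on to dose–response testing. Growth at each concentration is expressed relative to untreated control (100%). GI50 (concentration giving 50% of maximal inhibition of proliferation) and TGI (concentration giving total growth inhibition) were derived from the curves.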

RPMI-8226 = assay: Growth inhibition of human RPMI-8226 cells assessed as cell growth at 100 uM incubated for 48 hrs by sulforhodamine B assay relative to control; details: read-out: Activity
NCI-H322M = assay: Growth inhibition of human NCI-H322M cells incubated for 48 hrs by sulforhodamine B assay; details: for CC50: read-out: LC50 (the source's name)
Procedure, shortened: (§3)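 NCI60 panel at the NCI Developmental Therapeutics Program. Only compounds active in the 10 µM screen went to dose-response testing. GI50, the concentration giving 50% of maximal inhibition of proliferation, and TGI, the concentration giving total growth inhibition, were derived from the dose-response curves.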

CCRF-CEM [6] = assay: Growth inhibition of human CCRF-CEM cells assessed as cell growth at 100 uM incubated for 48 hrs by sulforhodamine B assay relative to control; details: read-out: Activity; procedure, shortened: as §2
UACC-257 = assay: Growth inhibition of human UACC-257 cells incubated for 48 hrs by sulforhodamine B assay; procedure, shortened: as §1
LOX IMVI = assay: Growth inhibition of human LOX IMVI cells assessed as cell growth at 0.1 uM incubated for 48 hrs by sulforhodamine B assay relative to control; details: read-out: Activity
BT-549 [7] = assay: Growth inhibition of human BT-549 cells incubated for 48 hrs by sulforhodamine B assay; details: for CC50: read-out: LC50 (the source's name); procedure, shortened: as §2
Hs-578T [8] = assay: Growth inhibition of human Hs-578T cells assessed as cell growth at 0.1 uM incubated for 48 hrs by sulforhodamine B assay relative to control; details: read-out: Activity
CCRF-CEM [9] = assay: Growth inhibition of human CCRF-CEM cells incubated for 48 hrs by sulforhodamine B assay; procedure, shortened: as §2
SW-620 = assay: Growth inhibition of human SW-620 cells assessed as cell growth at 100 uM incubated for 48 hrs by sulforhodamine B assay relative to control; details: read-out: Activity
SF-295 = assay: Growth inhibition of human SF-295 cells assessed as cell growth at 1 uM incubated for 48 hrs by sulforhodamine B assay relative to control; details: read-out: Activity
NCI-H226 = assay: Growth inhibition of human NCI-H226 cells incubated for 48 hrs by sulforhodamine B assay; details: for CC50: read-out: LC50 (the source's name); procedure, shortened: as §3
CAKI-1 = assay: Growth inhibition of human CAKI-1 cells assessed as cell growth at 0.1 uM incubated for 48 hrs by sulforhodamine B assay relative to control; details: read-out: Activity; procedure, shortened: as §2
Hs-578T [10] = assay: Growth inhibition of human Hs-578T cells assessed as cell growth at 100 uM incubated for 48 hrs by sulforhodamine B assay relative to control; details: read-out: Activity
SK-MEL-2 [11] = assay: Growth inhibition of human SK-MEL-2 cells assessed as cell growth at 100 uM incubated for 48 hrs by sulforhodamine B assay relative to control; details: read-out: Activity
SF-539 = assay: Growth inhibition of human SF-539 cells incubated for 48 hrs by sulforhodamine B assay; details: for CC50: read-out: LC50 (the source's name); procedure, shortened: as §1
SK-MEL-2 [12] = assay: Growth inhibition of human SK-MEL-2 cells assessed as cell growth at 0.1 uM incubated for 48 hrs by sulforhodamine B assay relative to control; details: read-out: Activity
OVCAR-5 [13] = assay: Growth inhibition of human OVCAR-5 cells assessed as cell growth at 100 uM incubated for 48 hrs by sulforhodamine B assay relative to control; details: read-out: Activity
HCT-15 = assay: Growth inhibition of human HCT-15 cells assessed as cell growth at 100 uM incubated for 48 hrs by sulforhodamine B assay relative to control; details: read-out: Activity
KM12 = assay: Growth inhibition of human KM12 cells assessed as cell growth at 100 uM incubated for 48 hrs by sulforhodamine B assay relative to control; details: read-out: Activity
MDA-MB-435 [14] = assay: Growth inhibition of human MDA-MB-435 cells assessed as cell growth at 0.1 uM incubated for 48 hrs by sulforhodamine B assay relative to control; details: read-out: Activity
SN12C = assay: Growth inhibition of human SN12C cells assessed as cell growth at 100 uM incubated for 48 hrs by sulforhodamine B assay relative to control; details: read-out: Activity
SK-OV-3 = assay: Growth inhibition of human SK-OV-3 cells assessed as cell growth at 1 uM incubated for 48 hrs by sulforhodamine B assay relative to control; details: read-out: Activity
K562 = assay: Growth inhibition of human K562 cells assessed as cell growth at 1 uM incubated for 48 hrs by sulforhodamine B assay relative to control; details: read-out: Activity
NCI-H23 [15] = assay: Growth inhibition of human NCI-H23 cells incubated for 48 hrs by sulforhodamine B assay; procedure, shortened: as §3
UACC-62 = assay: Growth inhibition of human UACC-62 cells assessed as cell growth at 0.1 uM incubated for 48 hrs by sulforhodamine B assay relative to control; details: read-out: Activity
NCI-H23 [16] = assay: Growth inhibition of human NCI-H23 cells assessed as cell growth at 100 uM incubated for 48 hrs by sulforhodamine B assay relative to control; details: read-out: Activity
PC-3 = assay: Growth inhibition of human PC-3 cells assessed as cell growth at 1 uM incubated for 48 hrs by sulforhodamine B assay relative to control; details: read-out: Activity

Cc1ccc(NC(=O)c2sc3nc4c(cc3c2N)C(=O)CCC4)cc1C
GI50 (OVCAR-5 [1]): 2.29 µM
TGI (OVCAR-5 [1]): > 100 µM
CC50 (OVCAR-5 [1]; read-out: LC50 (the source's name)): > 100 µM
growth at 100 µM (BT-549 [2]): 42%
growth at 1 µM (RXF 393): -11%
growth at 0.01 µM (MDA-MB-435 [3]): 95%
TGI (TK-10 [4]): > 100 µM
CC50 (TK-10 [4]): > 100 µM
growth at 100 µM (TK-10 [5]): 47%
growth at 100 µM (MCF7): 8%
growth at 100 µM (A498): -17%
growth at 100 µM (RPMI-8226): -9%
GI50 (NCI-H322M): 0.975 µM
TGI (NCI-H322M): > 100 µM
CC50 (NCI-H322M): > 100 µM
growth at 100 µM (CCRF-CEM [6]): 10%
LC50 (concentration killing 50% of cells) (UACC-257): > 100 µM
TGI (UACC-257): > 100 µM
growth at 0.1 µM (LOX IMVI): 98%
TGI (BT-549 [7]): > 100 µM
CC50 (BT-549 [7]): > 100 µM
growth at 0.1 µM (Hs-578T [8]): 88%
GI50 (CCRF-CEM [9]): 0.334 µM
LC50 (CCRF-CEM [9]): > 100 µM
TGI (CCRF-CEM [9]): ≥ 100 µM
growth at 100 µM (SW-620): 18%
growth at 1 µM (SF-295): 17%
GI50 (NCI-H226): 22.4 µM
TGI (NCI-H226): > 100 µM
CC50 (NCI-H226): > 100 µM
growth at 0.1 µM (CAKI-1): 91%
growth at 100 µM (Hs-578T [10]): 17%
growth at 100 µM (SK-MEL-2 [11]): 18%
GI50 (SF-539): 0.404 µM
CC50 (SF-539): > 100 µM
growth at 0.1 µM (SK-MEL-2 [12]): 90%
growth at 100 µM (OVCAR-5 [13]): 31%
growth at 100 µM (HCT-15): 7%
growth at 100 µM (KM12): 9%
growth at 0.1 µM (MDA-MB-435 [14]): 60%
growth at 100 µM (SN12C): 17%
growth at 1 µM (SK-OV-3): 29%
growth at 1 µM (K562): 17%

CN1CCc2nc3sc(C(N)=O)c(N)c3c(-c3cccs3)c2C1
growth at 100 µM (BT-549 [2]): -8%
growth at 1 µM (RXF 393): 55%
growth at 0.01 µM (MDA-MB-435 [3]): 95%
GI50 (TK-10 [4]): 3.32 µM
TGI (TK-10 [4]): 13.1 µM
CC50 (TK-10 [4]): > 100 µM
growth at 100 µM (TK-10 [5]): -6%
growth at 100 µM (MCF7): 11%
growth at 100 µM (A498): -23%
growth at 100 µM (RPMI-8226): 1%
GI50 (NCI-H322M): 3.85 µM
TGI (NCI-H322M): 88.5 µM
CC50 (NCI-H322M): > 100 µM
GI50 (NCI-H23 [15]): 2.87 µM
LC50 (50% lethal concentration) (NCI-H23 [15]): > 100 µM
TGI (NCI-H23 [15]): 12.6 µM
growth at 100 µM (CCRF-CEM [6]): 7%
GI50 (UACC-257): 4 µM
LC50 (concentration killing 50% of cells) (UACC-257): > 100 µM
TGI (UACC-257): > 100 µM
growth at 0.1 µM (LOX IMVI): 83%
growth at 0.1 µM (UACC-62): 105%
GI50 (BT-549 [7]): 3.26 µM
TGI (BT-549 [7]): 35.5 µM
CC50 (BT-549 [7]): > 100 µM
growth at 0.1 µM (Hs-578T [8]): 92%
GI50 (CCRF-CEM [9]): 3.77 µM
LC50 (CCRF-CEM [9]): > 100 µM
TGI (CCRF-CEM [9]): > 100 µM
growth at 100 µM (SW-620): 3%
growth at 1 µM (SF-295): 100%
GI50 (NCI-H226): 3.16 µM
TGI (NCI-H226): > 100 µM
CC50 (NCI-H226): > 100 µM
growth at 100 µM (NCI-H23 [16]): -30%
growth at 0.1 µM (CAKI-1): 82%
growth at 100 µM (Hs-578T [10]): -13%
growth at 100 µM (SK-MEL-2 [11]): -45%
GI50 (SF-539): 2.35 µM
TGI (SF-539): 6.79 µM
CC50 (SF-539): > 100 µM
growth at 0.1 µM (SK-MEL-2 [12]): 114%
growth at 100 µM (HCT-15): 6%
growth at 100 µM (KM12): 2%
growth at 0.1 µM (MDA-MB-435 [14]): 95%
growth at 100 µM (SN12C): 6%
growth at 1 µM (SK-OV-3): 89%
growth at 1 µM (PC-3): 106%
growth at 1 µM (K562): 96%
